B1: tRNA (parent)
chain: GUUCCGUUGGCGUAAUGGUAACGCGUCUCCCUCCUAAGGAGAAGACUGCGGGUUCGAGUCCCGUACGGAACG

Variants at the floor of the assay were thinned out.

In the data set the parent is B1. Nature of the data set: yeast fitness relative to wild type (ratio to wild type); higher = fitter; tRNA-Arg(CCU), competitive growth, 37 C, YPD. Summed up:
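Variants of the tRNA-Arg(CCU) gene were chemically synthesised with a 3% per-site mutation rate across 69 sites and placed at the native genomic locus in Saccharomyces cerevisiae. Six parallel replicates of the pooled strains were competed in YPD at 37°C for 24 hours, and gene amplicons from the start and end populations were read by 100-nucleotide paired-end sequencing. Darwinian fitness relative to wild type was derived from changes in genotype frequencies. Genotypes required ≥ 100 starting reads, and estimates < 0.5 were set to 0.5.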
As for U16G C22A C61A, the yeast fitness is at most 0.5.
For the variant G17C C22G C24A C62A C66U, the yeast fitness was at most 0.5.
For G18A A20U C34U A36G, the yeast fitness is at most 0.5.
With G17A C29G A45G C61U the figure was at most 0.5; with G17A C60U, 0.594; with G17A G56C, 0.527.
With G17A U28G C62G the figure was at most 0.5.
Consider G17A U32A U54C, for which the yeast fitness is at most 0.5.
Take G17A A57G: the yeast fitness was found to be 0.906.
With G17C U35A C61U the figure was at most 0.5; with G18A G39U G48A C61G, at most 0.5.
For the variant U16G A21U C34G A40U, the yeast fitness amounted to 0.624.
G17A C49G: the yeast fitness came to 0.761.
G17A C49U: the yeast fitness is 0.892.
Regarding G17C C24U C46G C62G, the yeast fitness is 0.572.
For U16G C66U, the yeast fitness was 0.875.
G18A C30U A40G G68C: the yeast fitness was at most 0.5.
With G17A A70G, the yeast fitness came to 0.866.
With G17A A70C the figure was 0.842; with U16G C24U C49G C55G, at most 0.5.
On to U16G A20C G67C, for which the yeast fitness is at most 0.5.
G17U C46A: the yeast fitness is 0.785.
In the case of G17A C30A it was 0.71; in that of G17A U28C A42C C66U, at most 0.5; in that of G17A U26C C61U G67A, at most 0.5.
With G18C C29U C34U, the yeast fitness was at most 0.5.
Regarding U19A C30A A43G C49U G51U C55A, the yeast fitness was found to be 0.528.
Take G17C G23U U28A C31G A65G: the yeast fitness is at most 0.5.
As to U16G G39C G56C, the yeast fitness was at most 0.5.
Turning to G18A A70C, the yeast fitness is 0.74.
With G18A A70G the figure was 0.646.
In the case of U16C U59A it was 0.852; in that of G18A C27U C46A, 0.528; in that of G18A A21U C49A C60G A70U, at most 0.5.
Regarding G17A G25A C31G G68A, the yeast fitness is at most 0.5.
As for G17C U47G G67A A69U, the yeast fitness worked out at 0.55.
In the case of G17A C34G, the yeast fitness was determined as 0.569.
G18C C24G C46A G56C G58A: the yeast fitness is at most 0.5.
Consider U16G C29G C49G A65U, for which the yeast fitness was at most 0.5.
As for G18C U35A A45C C62U, the yeast fitness was 0.542.
For G18A C27U G39A C60A, the yeast fitness was at most 0.5.
As to G17C C27G U28C A65U, the yeast fitness was at most 0.5.
In the case of G17A C24U it was 0.778; in that of U19A C22G C24U C33G A36G, 0.581.
Turning to U19A C24A C30G C34U G52C, the yeast fitness is at most 0.5.
Consider G18A U19C A43U U59A, for which the yeast fitness was 0.538.
Regarding G17C U35C C60U, the yeast fitness is at most 0.5.
Turning to U16G U59G, the yeast fitness was found to be 0.78.
Consider G18A C29A C49U, for which the yeast fitness was at most 0.5.
Consider G18C U26A A45G C66G, for which the yeast fitness is at most 0.5.
With G18A C34G C46A C62U A69C, the yeast fitness was at most 0.5.
Turning to G17C U53A, the yeast fitness amounted to 0.583.
In the case of U16G C34G A42G C49G C62U A69C, the yeast fitness is 0.506.
As to G17C U54A G56C, the yeast fitness is at most 0.5.
Consider U19A C27G G63C, for which the yeast fitness was 0.754.
With G18C C29U C34U A36G G58C the figure was at most 0.5; with U16G A65U A70U, 0.64; with U16G C29G C46U G51C C55G, at most 0.5.
In the case of G18A C34A, the yeast fitness is at most 0.5.
Consider G17A A21C A42C, for which the yeast fitness was at most 0.5.
Take G18A U19A C27U G67A: the yeast fitness was at most 0.5.
For G18A A21C C30U, the yeast fitness was at most 0.5.
With G17C C61G C66U the figure was at most 0.5.
With G18C C24U C30G the figure was at most 0.5; with G17A G25A C34U C55G, 0.532; with U16G C30G C55G, at most 0.5.
In the case of G17A G25C A40U it was 0.574; in that of G17A U32C A37G A69C, 0.5.
As to G18A A21U U32A C62G A65G, the yeast fitness is at most 0.5.
As for G17C C46G G68A, the yeast fitness is at most 0.5.
For G18C C24U C66U, the yeast fitness is at most 0.5.
Turning to G17U C30A A43U C66U, the yeast fitness was at most 0.5.
With G17A A21G U28G C62G the figure was at most 0.5; with U16G C31G C55U C61A C66U, at most 0.5; with G18A U47C, 0.728.
In the case of G18A C30U C60G it was at most 0.5.
For U16G U28C, the yeast fitness was 0.862.
On to G18A A21C C33G A37U U64G, for which the yeast fitness is at most 0.5.
Regarding U19A C27A C46A, the yeast fitness came to 0.506.
As for G18C A57U G67C, the yeast fitness was at most 0.5.
As for G18C A42U G48C U64C, the yeast fitness was at most 0.5.
U16G A20G A69C: the yeast fitness came to 0.749.
Regarding G17A U19C C66U, the yeast fitness came to 0.665.
As for U16G A45U G50A A69C, the yeast fitness is 0.631.
As for G18A C55A C62G, the yeast fitness was at most 0.5.
G17A C61G: the yeast fitness was 0.573.
Consider G17A C31A G68C, for which the yeast fitness is at most 0.5.
With G17A C33A the figure was 0.53; with U16G C31U A42U, 0.522.
U16G A40U C62G: the yeast fitness amounted to 0.566.
Turning to G17A C22G U28A C31G C55A G68C, the yeast fitness was at most 0.5.
For the variant G18C C24G A45G C55G, the yeast fitness turned out to be 0.693.
Turning to U16G U19A G23C C49U, the yeast fitness is at most 0.5.
On to G18U U26A U59C C66A A70U, for which the yeast fitness was at most 0.5.
With G17A G18A C61A the figure was at most 0.5; with G18C A21U U26C G51C, 0.739.
With G18A G25A C46U C55A the figure was at most 0.5.
In the case of U19A C22U A40U G51C, the yeast fitness is at most 0.5.
With G17A C24U C31G A65U the figure was at most 0.5.
As to G17A A69G, the yeast fitness was found to be 0.813.
On to G17A A69C, for which the yeast fitness amounted to 0.721.
Take G18A C30U A45C G52C: the yeast fitness was at most 0.5.
As to U16G U53C C61G, the yeast fitness is at most 0.5.
Take G18U U26A C66A A70U: the yeast fitness came to 0.536.
On to U16G C66U A69C, for which the yeast fitness came to 0.728.
U19A C27U A65U: the yeast fitness is 0.717.
In the case of G18C C62A C66A it was at most 0.5.
Take G17A C33U A36U C46A: the yeast fitness stood at 0.822.
As for G17C C46U G68A, the yeast fitness is at most 0.5.
In the case of U19A A45G G68C it was at most 0.5.
Turning to G18A G23A C33A U64C, the yeast fitness came out at 0.789.
As to G18A A36C, the yeast fitness is 0.503.
In the case of G17A A20G C27G A36C, the yeast fitness was 0.609.
Consider U19A A57G, for which the yeast fitness was 0.931.
In the case of G17C A37U A69C it was at most 0.5; in that of G18C C60A, at most 0.5.
With G18C C60U the figure was at most 0.5; with G17A C31A C33U U59G A65C, at most 0.5; with G18C C24G U35C G50C C55G G67C, at most 0.5.
On to U19A C27G C31U A69U, for which the yeast fitness is at most 0.5.
Regarding U16G U26A C34U G50A A69U, the yeast fitness amounted to 0.551.
For G18C G41C C62G, the yeast fitness is at most 0.5.
Regarding G17A C22G C27A, the yeast fitness was determined as 0.579.
For the variant G18A C31A A43G G50A A57U, the yeast fitness amounted to 0.572.
Regarding G17C C22G G52A, the yeast fitness was at most 0.5.
For the variant U16G G68C A69G, the yeast fitness is 0.556.
As for G18A A37U U47A C62U, the yeast fitness was at most 0.5.
G17A C22A A45C C46U: the yeast fitness was determined as 0.578.
Take G17A A20G C27G A36C A65U: the yeast fitness was at most 0.5.
With G17A A42G the figure was 0.732; with G18C G23A G25C U35C A37G A43C C55G G68A, at most 0.5.
With G18C C34U A69C the figure was at most 0.5; with G17A C46U U59A, 0.584; with G18A A21C G23U U32A A42U G48C U64A, 0.529.
As for G17C U19A C30U A36G A70G, the yeast fitness is at most 0.5.
For the variant G18A C29U C31A, the yeast fitness turned out to be 0.575.
For G18C C29U C30U C49U G67A, the yeast fitness was at most 0.5.
With G17U A57G A69C the figure was at most 0.5; with G17U A37U, at most 0.5; with G17C A20U U54A C61U, 0.546.
As for G17C U19A C49G A69G, the yeast fitness is at most 0.5.
For U19A C29U G67C A69G, the yeast fitness is at most 0.5.
Regarding G18C U26G, the yeast fitness came to 0.644.
On to G18C U26A, for which the yeast fitness was 0.609.
Take G17A G23A C66A: the yeast fitness came out at 0.776.
As for G17C A37C, the yeast fitness was 0.644.
For G17C U26C C46U A65C, the yeast fitness was at most 0.5.
As to U19A C27A C46A G67A, the yeast fitness was at most 0.5.
As to G18C G23A G25C A37G A43C U54C C55G G68A, the yeast fitness is at most 0.5.
Consider U16G U26G A36G G68C, for which the yeast fitness was found to be 0.629.
Turning to G17A C22G C29U G51C C55G, the yeast fitness was at most 0.5.
Take U16G A20G: the yeast fitness amounted to 1.
In the case of G18A A65C it was 0.759; in that of G18A U19G C60U A69C, at most 0.5.
Regarding G17A C22U C46U C66U A70C, the yeast fitness is at most 0.5.
G17A C31U U35C A57G: the yeast fitness came out at 0.527.
Turning to G17C C24G U28A C30U A65U, the yeast fitness was at most 0.5.
For U19A A36C G51C U59A, the yeast fitness is at most 0.5.
Consider G17C G41A, for which the yeast fitness was determined as 0.615.
In the case of G17C A20G A57G C62U, the yeast fitness was at most 0.5.
G18A G25A A70G: the yeast fitness came to 0.54.
On to G18C G25C U28G A42G, for which the yeast fitness was at most 0.5.
Consider G18A U26C, for which the yeast fitness turned out to be 0.648.
In the case of U16C U47A G68A, the yeast fitness is at most 0.5.
For the variant G18A A21U A37U A42U C46A G58C U64A, the yeast fitness was at most 0.5.
With U19A C30G A40C C62G C66G A69C, the yeast fitness is at most 0.5.
On to U19A A20C A21G C30G A43G C55G, for which the yeast fitness is at most 0.5.

The values are drawn from the RNAGym collection of RNA variant scans (doi:10.1126/science.aae0568).
